Data: paper PMC11421684 (Food and chemical toxicology : an international journal …, 2014)
Where two headings read alike, the source gives them in different places.

What was measured:
[1] = Weight gains, feed and water consumption of gavaged rats; format: in vivo, rat
In short: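 Rats were housed singly at 18–26 °C, 40–70% RH and 12 h light/dark, with feed and water ad libitum. They were gavaged for 10 days from GD10 with vehicle (1% CMC-Na) or 1000 mg/kg BW/day test compound. Fluid intake was measured every 3 days and feed every 7 days. For dams, adjusted gain = GD20 body weight minus gravid uterus weight and GD10 weight.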

[2] = Body weight and organ weights standardized to body weight; format: in vivo, rat; conditions: 1000 mg/kg BW/day; for Paired kidney weight standardized to body weight (% ± SEM): group mean
pregnant rats [3] = test: Reproductive indices at necropsy; format: in vivo, rat; conditions: dams
In short: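 Time-pregnant rats were gavaged daily for 10 days from GD10 with 1% CMC-Na or 1000 mg/kg BW/day test compound. At necropsy the gravid uterus was removed whole and weighed, and corpora lutea, implants, and early and late deaths were recorded. Groups were compared against both control and the other triazine group.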

fetuses = test: Fetal data; format: in vivo, rat; conditions: dams, 1000 mg/kg BW/day, GD20
In short: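 Dams were dosed by gavage (1000 mg/kg BW/day or 1% CMC-Na vehicle) for 10 days from GD10. At GD20 necropsy, the gravid uterus was removed whole and weighed. Each viable fetus was recorded for uterine position, sex, weight, crown-rump length and external abnormalities. Runts were defined as below 70% of the control litter average weight by gender.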

kidney = test: Kidney wet-mount analysis for renal crystals; format: in vivo, rat
In short: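 After 10 days of gavage at 1000 mg/kg BW/day, a thin fresh renal slice spanning cortex and medulla was weighed. It was compressed between two slides with a coverslip and examined fresh by light microscopy. Crystals were ranked on a subjective 0–5 scale; some views used polarised light.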

[4] = Serum chemistry, renal function; format: in vivo, rat; conditions: for Blood urea nitrogen (mean ± SEM) / Creatinine (mean ± SEM) / Uric acid (mean ± SEM): serum
In short: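 Serum was taken from pregnant and non-pregnant rats after 10 days of gavage with vehicle or 1000 mg/kg BW/day test compound. Samples were brought to room temperature. BUN, creatinine and uric acid were measured on a benchtop veterinary chemistry analyser. Results were compared with control and the other treated group.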

[5] = Serum triazine analysis by LC-MS/MS; format: in vivo; conditions: pregnant female rats, individual rat; label = dose group; LOD 0.4 μg/mL
In short: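 Serum was collected from each rat after 10 daily gavages of 1000 mg/kg BW/day test compound or vehicle. Melamine and cyanuric acid were quantified by a previously published LC-MS/MS method, validated with pre-spiked serum samples at several fortification levels. Natural-log serum concentrations were compared between pregnant and non-pregnant rats by two-sided t-test (p ≤ 0.05).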

[6] = Amniotic fluid triazine analysis by LC-MS/MS; format: in vivo, rat; conditions: pregnant female rats, pooled by dam; label = dose group; LOD 0.4 μg/mL
In short: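 Amniotic fluid came from GD20 dams gavaged for 10 days with vehicle or 1000 mg/kg BW/day test compound. Melamine and cyanuric acid were measured by a previously published LC-MS/MS method, validated with pre-spiked amniotic fluid. Serum-to-amniotic fluid Pearson correlations were run only on rats with both samples (p ≤ 0.05).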

[7] = Formalin, ethanol and freezing effects on renal crystals; parameters: species or system rat
In short: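 Fresh kidney wet-mounts with crystal rank 4–5 were flooded with 10% neutral buffered formalin and photographed repeatedly. Times were 0, 1, 2, 3 and 24 h for melamine-exposed kidney and 0, 10, 20, 30 min and 1 h for cyanuric acid-exposed kidney. Sections in 100% ethanol were checked daily for up to 6 days. Frozen tissue, either freeze–thawed or held at −70 °C, was cut into 6 μm cryosections, unstained or unfixed H&E.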

kidney and bladder = test: Histopathology of kidney and bladder; format: in vivo, rat
rats = test: Clinical observations and survival; format: in vivo, rat; conditions: 1000 mg/kg BW/day
In short: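 Female rats, time-pregnant or non-pregnant, were weight-stratified and randomised from GD10. They were gavaged each morning for 10 days with 1% CMC-Na vehicle or 1000 mg/kg BW/day test compound at 1 mL/100 g (n = 11/group; pregnant high-triazine group n = 13). Observations were made at least twice on day 1, then at least daily, covering skin, fur, eyes, mucosa, autonomic/CNS signs and behaviour. Animals removed early were counted as deaths.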

[8] = oral, female rats; ref Jacob et al., 2012; cited from earlier work
ABCB1 = conditions: MDCK cells; ref Partanen et al. (2012); cited from earlier work
ABCC2 = conditions: MDCK cells; ref Partanen et al. (2012); cited from earlier work
ABCG2 = conditions: MDCK cells; ref Partanen et al. (2012); cited from earlier work
[9] = pregnant rats, ref Jingbin et al. (2010), cited from earlier work
pregnant rats [10] = conditions: F344 rats, MEL in feed; ref Melnick et al. (1984); cited from earlier work
[11] = not pregnant rats, 1000 mg/kg BW/day
[12] = pregnant rats, 1000 mg/kg BW/day
[13] = 1000 mg/kg BW/day, necropsy GD20
[14] = kidney, H&E, pregnant and non-pregnant

Nc1nc(N)nc(N)n1 [MEL, melamine]
Total feed consumption (g ± SEM) [1, 11]: 112.3 ± 9.2^^ g
Total water consumption (g ± SEM) [1, 11]: 295.1 ± 21.9 g
Total bw gain (g ± SEM) ([1]; not pregnant rats, 1000 mg/kg BW/day gavage 10 days, brackets indicate negative): (9.1) ± 6.5^^ g
Total feed consumption (g ± SEM) [1, 12]: 122.2 ± 11.0^^ g
Total water consumption (g ± SEM) [1, 12]: 391.8 ± 43.6 g
Total bw gain (g ± SEM) ([1]; pregnant rats, 1000 mg/kg BW/day gavage GD10-20): 5.7 ± 14.9^^ g
Adjusted weight gain (g ± SEM) ([1]; pregnant rats, GD20 body weight minus gravid uterus weight and GD10 weight, brackets indicate negative, 1000 mg/kg BW/day): (32.0) ± 14.6^^ g
GD20 Body weight (g ± SEM) ([2]; not pregnant rats): 211.3 ± 6.3 g
Heart weight standardized to body weight (% ± SEM) ([2]; not pregnant rats): 0.43 ± 0.02 %
Left kidney weight standardized to body weight (% ± SEM) ([2]; not pregnant rats): 0.65 ± 0.06%
Liver weight standardized to body weight (% ± SEM) ([2]; not pregnant rats): 3.70 ± 0.14%
Right kidney weight standardized to body weight (% ± SEM) ([2]; not pregnant rats): 0.68 ± 0.08^^ %
Spleen weight standardized to body weight (% ± SEM) ([2]; not pregnant rats): 0.26 ± 0.02%
Paired kidney weight standardized to body weight (% ± SEM) ([2]; not pregnant rats): 1.33 ± 0.13^^ %
GD20 Body weight (g ± SEM) ([2]; pregnant rats): 247.6 ± 11.5 g
Heart weight standardized to body weight (% ± SEM) ([2]; pregnant rats): 0.37 ± 0.03^^ %
Left kidney weight standardized to body weight (% ± SEM) ([2]; pregnant rats): 0.52 ± 0.05%
Liver weight standardized to body weight (% ± SEM) ([2]; pregnant rats): 3.64 ± 0.08%
Right kidney weight standardized to body weight (% ± SEM) ([2]; pregnant rats): 0.56 ± 0.05^^ %
Spleen weight standardized to body weight (% ± SEM) ([2]; pregnant rats): 0.16 ± 0.03%
Paired kidney weight standardized to body weight (% ± SEM) ([2]; pregnant rats): 1.09 ± 0.10^^ %
No. corpea lutea (mean ± SEM) (pregnant rats [3]; 1000 mg/kg BW/day gavage GD10-20, necropsy GD20): 15.1 ± 0.4
Early and late deaths (mean% of implants ± SEM) (pregnant rats [3]; [13]): 60.3 ± 14.2^^ % of implants
Early deaths (mean% of implants ± SEM) (pregnant rats [3]; [13]): 28.8 ± 12.5^@ % of implants
Implant efficiency (mean% ± SEM) (pregnant rats [3]; [13]): 88.0 ± 3.6%
Late deaths (mean% of implants ± SEM) (pregnant rats [3]; [13]): 31.6 ± 13.1 % of implants
No. fetuses alive (mean ± SEM) (pregnant rats [3]; [13]): 5.5 ± 2.0
No. implants (mean ± SEM) (pregnant rats [3]; [13]): 13.3 ± 0.6
Percent alive both genders (mean% ± SEM) (pregnant rats [3]; [13]): 39.7 ± 14.2%
Percent live females (mean% ± SEM) (pregnant rats [3]; [13]): 40.7 ± 3.8%
Average crown rump length (mean cm ± SEM) (fetuses): 3.62 ± 0.23^^ cm
Average fetal body weight (g ± SEM) (fetuses): 2.85 ± 0.48^^ g
Litter size (mean ± SEM) (fetuses): 5.5 ± 2.0^^
Number of rats with non-pigmented pyramidal uroliths adjacent to the papilla (kidney; 1000 mg/kg BW/day): 4
Treated rats that developed renal crystals (percent) (kidney; pregnant and non-pregnant combined, MEL n = 24, CYA n = 22, wet-mount): 96%
Number of treated rats that developed renal crystals (kidney; pregnant and non-pregnant combined, MEL of 24, CYA of 22, wet-mount): 23
Effect on uric acid serum levels versus control rats ([4]; 1000 mg/kg BW/day): did not appear to have an effect
Blood urea nitrogen (mean ± SEM) [4, 11]: 62.45 ± 17.32^^ mg/dL
Creatinine (mean ± SEM) [4, 11]: 1.28 ± 0.27^^ mg/dL
Uric acid (mean ± SEM) [4, 11]: 4.18 ± 0.29 mg/dL
Mean creatinine of all treated rats ([4]; pregnant and non-pregnant pooled): 1.4 mg/dL
Mean BUN of all treated rats ([4]; pregnant and non-pregnant pooled, all but one had crystals): 69 mg/dL
BUN and creatinine levels, elevation over control and CYA group levels ([4]; pregnant and non-pregnant rats): 2–4 times
Blood urea nitrogen (mean ± SEM) [4, 12]: 78.25 ± 18.41^^ mg/dL
Creatinine (mean ± SEM) [4, 12]: 1.45 ± 0.22^^ mg/dL
Uric acid (mean ± SEM) [4, 12]: 3.45 ± 0.12 mg/dL
CYA concentration, Serum [5]: <LOD
CYA concentration, Amniotic Fluid [6]: <LOD
Stability of crystals to freeze–thaw cycles ([7]; frozen kidney tissue, CYA stable if held at −70 °C): able to withstand freeze–thaw cycles
Period over which crystals progressively dissolve in 100% ethanol ([7]; kidney wet-mount sections): 6 days
Time within which crystal presence was greatly reduced in formalin ([7]; kidney wet-mount sections): ≤ 2 h
Number of rats with epithelial necrosis in the bladder (kidney and bladder; MEL: pregnant rats, minimal to marked, CYA: 1 pregnant, 2 non-pregnant, mild): 3
Rats with tubular dilation (kidney and bladder; [14]): 92%
Rats with tubular necrosis (kidney and bladder; [14]): 100%
Animals removed from the study early (rats; non-pregnant rats (n = 11)): 1
Maternal health during 10 day dosing period (rats; pregnant and non-pregnant rats): lost condition
Animals removed from the study early (rats; pregnant rats (n = 13)): 7
Area under the curve (AUC) [8]: 1992 ng·h/mL
Half-life [8]: 1.92 h
Substrate for ABC transporter ABCB1 (ABCB1): not a substrate
Substrate for ABC transporter ABCC2 (ABCC2): not a substrate
Substrate for ABC transporter ABCG2 (ABCG2): not a substrate
Detection of melamine in amniotic fluid ([9]; 40 mg/kg BW GD13 to GD20): did not detect
Detection of melamine in amniotic fluid ([9]; 400 mg/kg BW): detected
Amniotic fluid concentration as percent of maternal serum [9]: approximately 17%
Microscopically-observed pathology in the ovaries or uteri (pregnant rats [10]): did not report any microscopically-observed pathology
